In brackets after ≈: the same amount, converted by molar mass. Activity calls are given as the source filed them. No cut-off for these calls is given here.
Experiments:
Enterococcus faecium [1] = experiment: Antimicrobial activity against Enterococcus faecium assessed as inhibition of microbial growth at 45 uM after 24 hrs; type: functional, organism-based
Summary of the method: (§1)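 Broth microdilution single-concentration read: overnight cultures diluted 1:1000, compound in DMF (≤2.0%) added, 37°C for 24 h, growth inhibition scored visually by lack of turbidity; triplicate. Gram-positives grown in TSB, Gram-negatives in LB.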

Staphylococcus aureus [2] = experiment: Antimicrobial activity against Staphylococcus aureus assessed as inhibition of microbial growth at 45 uM after 24 hrs; type: functional, organism-based; summary of the method: as §1
Klebsiella pneumoniae [3] = experiment: Antimicrobial activity against Klebsiella pneumoniae assessed as inhibition of microbial growth at 45 uM after 24 hrs; type: functional, organism-based; summary of the method: as §1
Acinetobacter baumannii [4] = experiment: Antimicrobial activity against Acinetobacter baumannii assessed as inhibition of microbial growth at 45 uM after 24 hrs; type: functional, organism-based; summary of the method: as §1
Pseudomonas aeruginosa [5] = experiment: Antimicrobial activity against Pseudomonas aeruginosa assessed as inhibition of microbial growth at 45 uM after 24 hrs; type: functional, organism-based; summary of the method: as §1
Enterobacter cloacae [6] = experiment: Antimicrobial activity against Enterobacter cloacae assessed as inhibition of microbial growth at 45 uM after 24 hrs; type: functional, organism-based; summary of the method: as §1
Enterococcus faecium [7] = experiment: Antimicrobial activity against Enterococcus faecium assessed as inhibition of microbial growth after 24 hrs; type: functional
Summary of the method: (§2)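 Broth microdilution against multidrug-resistant clinical ESKAPE isolates. Overnight cultures (TSB for Gram-positives, LB for Gram-negatives) diluted 1:1000 in fresh medium, compound in DMF (≤2.0% DMF) added at decreasing concentrations, 37°C.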

Staphylococcus aureus [8] = experiment: Antimicrobial activity against Staphylococcus aureus assessed as inhibition of microbial growth after 24 hrs; type: functional; summary of the method: as §2
Klebsiella pneumoniae [9] = experiment: Antimicrobial activity against Klebsiella pneumoniae assessed as inhibition of microbial growth after 24 hrs; type: functional; summary of the method: as §2
Acinetobacter baumannii [10] = experiment: Antimicrobial activity against Acinetobacter baumannii assessed as inhibition of microbial growth after 24 hrs; type: functional; summary of the method: as §2
Pseudomonas aeruginosa [11] = experiment: Antimicrobial activity against Pseudomonas aeruginosa assessed as inhibition of microbial growth after 24 hrs; type: functional; summary of the method: as §2
Enterobacter cloacae [12] = experiment: Antimicrobial activity against Enterobacter cloacae assessed as inhibition of microbial growth after 24 hrs; type: functional; summary of the method: as §2
Klebsiella pneumoniae [13] = experiment: Antimicrobial activity against Klebsiella pneumoniae isolate 1441 assessed as inhibition of microbial growth in presence of 100 uM efflux pump inhibitor reserpine after 24 hrs; type: functional, organism-based
Enterococcus faecium [14] = experiment: Bactericidal activity against Enterococcus faecium after 24 hrs; type: functional
Staphylococcus aureus [15] = experiment: Bactericidal activity against Staphylococcus aureus after 24 hrs; type: functional
Klebsiella pneumoniae [16] = experiment: Bactericidal activity against Klebsiella pneumoniae after 24 hrs; type: functional
Acinetobacter baumannii [17] = experiment: Bactericidal activity against Acinetobacter baumannii after 24 hrs; type: functional
Pseudomonas aeruginosa [18] = experiment: Bactericidal activity against Pseudomonas aeruginosa after 24 hrs; type: functional
Enterobacter cloacae [19] = experiment: Bactericidal activity against Enterobacter cloacae after 24 hrs; type: functional
Staphylococcus aureus [20] = experiment: Effect on bacterial density of methicillin-resistant Staphylococcus aureus at MIC measured over 2 hrs period by time kill assay; type: functional, organism-based
Staphylococcus aureus [21] = experiment: Bactericidal activity against methicillin-resistant Staphylococcus aureus assessed as cell survival recovery at MIC measured after drug wash out after 120 mins by time kill assay; type: functional
Summary of the method: (§3)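 MRSA from stationary phase was regrown 3 h in TSB and seeded at OD600 0.5. […] After 120 min, cells were centrifuged and washed, serially diluted and plated for CFU. Percent recovery is relative to no-drug controls.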

Staphylococcus aureus [22] = experiment: Bactericidal activity against methicillin-resistant Staphylococcus aureus at MIC measured after drug wash out after 120 mins by time kill assay; type: functional; summary of the method: as §3
Enterococcus faecium [23] = experiment: Antibiofilm activity against Enterococcus faecium incubated for 24 hrs followed by biofilm resuspension in PBS and measured after 24 hrs; type: functional
Summary of the method: (§4)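 Biofilms grown 24 h in 96-well plates from overnight cultures standardized to OD600 0.5 in fresh medium (human serum only for S. aureus; TSB for Gram-positives, LB for Gram-negatives). Medium then replaced with fresh medium containing a concentration range above and below MIC, 37°C overnight. After 24 h biofilm resuspended in PBS, serially diluted, plated in duplicate, CFU counted after 24 h at 37°C. Activity relative to untreated; three technical replicates; MBEC50 reported.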

Staphylococcus aureus [24] = experiment: Antibiofilm activity against Staphylococcus aureus incubated for 24 hrs followed by biofilm resuspension in PBS and measured after 24 hrs; type: functional; summary of the method: as §4
Klebsiella pneumoniae [25] = experiment: Antibiofilm activity against Klebsiella pneumoniae incubated for 24 hrs followed by biofilm resuspension in PBS and measured after 24 hrs; type: functional; summary of the method: as §4
Acinetobacter baumannii [26] = experiment: Antibiofilm activity against Acinetobacter baumannii incubated for 24 hrs followed by biofilm resuspension in PBS and measured after 24 hrs; type: functional; summary of the method: as §4
Pseudomonas aeruginosa [27] = experiment: Antibiofilm activity against Pseudomonas aeruginosa incubated for 24 hrs followed by biofilm resuspension in PBS and measured after 24 hrs; type: functional; summary of the method: as §4
Enterobacter cloacae [28] = experiment: Antibiofilm activity against Enterobacter cloacae incubated for 24 hrs followed by biofilm resuspension in PBS and measured after 24 hrs; type: functional; summary of the method: as §4
A549 = experiment: Cytotoxicity against human A549 cells after 48 hrs by MTT assay; type: cell-based; details: A549, 48 h
Summary of the method: (§5)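 A549 cells grown in F-12K with L-glutamine, 10% FBS, 1% penicillin-streptomycin, seeded at 1.0 × 10^5 ml−1, allowed to adhere 24 h (37°C, 5% CO2), then exposed to compound in 45% w/v (2-hydroxypropyl)-β-cyclodextrin vehicle for 48 h. MTT 4 h, formazan solubilized in DMSO, absorbance 540 nm. Percent recovery versus vehicle-only; IC50 derived; at least three independent experiments.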

[29] = Selectivity index, ratio of IC50 for human A549 cells to MIC for Enterococcus faecium
[30] = Selectivity index, ratio of IC50 for human A549 cells to MIC for Staphylococcus aureus
[31] = Selectivity index, ratio of IC50 for human A549 cells to MIC for Klebsiella pneumoniae
[32] = Selectivity index, ratio of IC50 for human A549 cells to MIC for Acinetobacter baumannii
[33] = Selectivity index, ratio of IC50 for human A549 cells to MIC for Pseudomonas aeruginosa
[34] = Selectivity index, ratio of IC50 for human A549 cells to MIC for Enterobacter cloacae
[35] = Cytotoxicity against human A549 cells assessed as cell viability recovery up to 100 uM after 48 hrs by MTT assay; type: cell-based; details: read-out: Activity; summary of the method: as §5
[36] = Cytotoxicity against human A549 cells assessed as cell viability recovery at 225 uM after 48 hrs by MTT assay; type: cell-based; details: read-out: Activity; summary of the method: as §5
[37] = Induction of hemolysis in human RBC at 10 uM incubated for 15 mins; type: cell-based, Erythrocyte; details: red blood cells, read-out: Activity
Summary of the method: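 Human RBCs from whole blood, resuspended 20% v/v in HA buffer (NaCl, CaCl2), compound 10 μM, 15 min at 37°C. Centrifuged 5,500 g for 1 min, supernatant OD543 read. Percent hemolysis against DMF vehicle (0%) and 1.0% Triton X-100 (100%); triplicate.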

Enterococcus faecium [38] = experiment: Induction of spontaneous mutation in Enterococcus faecium at 2 to 10 MIC; type: functional, organism-based
Staphylococcus aureus [39] = experiment: Induction of spontaneous mutation in Staphylococcus aureus at 2 to 10 MIC; type: functional, organism-based
Klebsiella pneumoniae [40] = experiment: Induction of spontaneous mutation in Klebsiella pneumoniae at 2 to 10 MIC; type: functional, organism-based
Acinetobacter baumannii [41] = experiment: Induction of spontaneous mutation in Acinetobacter baumannii at 2 to 10 MIC; type: functional, organism-based
Pseudomonas aeruginosa [42] = experiment: Induction of spontaneous mutation in Pseudomonas aeruginosa at 2 to 10 MIC; type: functional, organism-based; details: 2 to 10 x MIC
Enterobacter cloacae [43] = experiment: Induction of spontaneous mutation in Enterobacter cloacae at 2 to 10 MIC; type: functional, organism-based
Staphylococcus aureus [44] = experiment: Ratio of MIC for Staphylococcus aureus measured after 8 cycle passage to MIC for wild type Staphylococcus aureus; type: functional
Klebsiella pneumoniae [45] = experiment: Ratio of MIC for Klebsiella pneumoniae measured after 8 cycle passage to MIC for wild type Klebsiella pneumoniae; type: functional
Acinetobacter baumannii [46] = experiment: Ratio of MIC for Acinetobacter baumannii measured after 8 cycle passage to MIC for wild type Acinetobacter baumannii; type: functional
Enterobacter cloacae [47] = experiment: Ratio of MIC for Enterobacter cloacae measured after 8 cycle passage to MIC for wild type Enterobacter cloacae; type: functional
Staphylococcus aureus [48] = experiment: Antimicrobial activity against Staphylococcus aureus USA300 strain FPR3757 infected in mouse model of lethal peritonitis assessed as mouse survival at 2 uM, im dosed 1 hr post infection and measured after 5 days post infection; type: functional, organism-based
Summary of the method: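 Mice, six per group, infected i.p. with 1 × 10^8 CFU ml−1 S. aureus USA300 FPR3757 in PBS with 5% mucin. Compound given i.m. at 2 μM 1 h later; vehicle 45% w/v (2-hydroxypropyl)-β-cyclodextrin in water i.v.; vancomycin i.v. as control. Monitored twice daily for 5 days, pre-moribund animals euthanized. Survival compared by log-rank test.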

Staphylococcus aureus [49] = experiment: Induction of bacterial cell lysis in methicillin-resistant Staphylococcus aureus assessed as cell recovery at 2% by time kill assay; type: functional
Staphylococcus aureus [50] = experiment: Bactericidal activity against methicillin-resistant Staphylococcus aureus assessed as cell survival recovery at 2% measured after drug wash out after 120 mins by time kill assay; type: functional; summary of the method: as §3

CCCCCCCN1C(=N)N(CCCC[C@H]2CNC(=N)N2CCCCC2CCCCC2)C[C@@H]1CC1CCCCC1
growth inhibition (GI) (Enterococcus faecium [1]): Active | growth inhibition (GI) (Staphylococcus aureus [2]): Active | growth inhibition (GI) (Klebsiella pneumoniae [3]): Active | growth inhibition (GI) (Acinetobacter baumannii [4]): Active | growth inhibition (GI) (Pseudomonas aeruginosa [5]): Active | growth inhibition (GI) (Enterobacter cloacae [6]): Active | MIC (Enterococcus faecium [7]): 1.6 µM | MIC (Staphylococcus aureus [8]): 1.6 µM | MIC (Klebsiella pneumoniae [9]): 1.6 µM | MIC (Acinetobacter baumannii [10]): 1.6 µM | MIC (Pseudomonas aeruginosa [11]): 1.6 µM | MIC (Enterobacter cloacae [12]): 1.6 µM | growth inhibition (GI) (Klebsiella pneumoniae [13]): Active | MBC90 (Enterococcus faecium [14]): 2.9 µM (≈ 1.62 µg/mL) | MBC90 (Staphylococcus aureus [15]): 3.9 µM (≈ 2.17 µg/mL) | MBC90 (Klebsiella pneumoniae [16]): 4.5 µM (≈ 2.51 µg/mL) | MBC90 (Acinetobacter baumannii [17]): 2.8 µM (≈ 1.56 µg/mL) | MBC90 (Pseudomonas aeruginosa [18]): 4 µM (≈ 2.23 µg/mL) | MBC90 (Enterobacter cloacae [19]): 9.6 µM (≈ 5.35 µg/mL) | Activity (Staphylococcus aureus [20]): inactive | Survival (Staphylococcus aureus [21]): 0.2% | fold change (FC) (Staphylococcus aureus [22]): 2.5 | MBEC50 (Enterococcus faecium [23]): 28 µM | MBEC50 (Staphylococcus aureus [24]): 7.6 µM | MBEC50 (Klebsiella pneumoniae [25]): 6.3 µM | MBEC50 (Acinetobacter baumannii [26]): 14 µM | MBEC50 (Pseudomonas aeruginosa [27]): 34 µM | MBEC50 (Enterobacter cloacae [28]): 13 µM | IC50 (A549): > 225 µM | Selectivity Index [29]: >139 | Selectivity Index [30]: >139 | Selectivity Index [31]: >139 | Selectivity Index [32]: >139 | Selectivity Index [33]: >139 | Selectivity Index [34]: >139 | viability at 48 h [35]: > 65% | viability at 48 h, 225 µM [36]: > 50% | hemolysis at 0.25 h, 10 µM [37]: 0.34% | Activity (Enterococcus faecium [38]): inactive | Activity (Staphylococcus aureus [39]): inactive | Activity (Klebsiella pneumoniae [40]): inactive | Activity (Acinetobacter baumannii [41]): inactive | Activity (Pseudomonas aeruginosa [42]): inactive | Activity (Enterobacter cloacae [43]): inactive | Ratio (Staphylococcus aureus [44]): 16 | Ratio (Klebsiella pneumoniae [45]): <=8 | Ratio (Acinetobacter baumannii [46]): <=8 | Ratio (Enterobacter cloacae [47]): <=8 | Activity (Staphylococcus aureus [48]): Active

CCCCCCCCCCCCOS(=O)(=O)[O-].[Na+] [SODIUM LAURYL SULFATE]
Activity (Staphylococcus aureus [49]): 52% | Survival (Staphylococcus aureus [50]): 0%

From ChEMBL document CHEMBL3421570, “Combinatorial Libraries As a Tool for the Discovery of Novel, Broad-Spectrum Antibacterial Agents Targeting the ESKAPE Pathogens” (J Med Chem, 2015)
